# Data published in ChEMBL document CHEMBL2010769, “Synthesis and antiviral activity of 6-deoxycyclopropavir, a new prodrug of cyclopropavir” (Bioorg Med Chem, 2012).
# Key:
# Mus musculus [1] = assay: Toxicity in BALB/c mouse assessed as ruffled coat appearance at 16.7 mg/kg, po qd for 5 days relative to control; assay type: organism-based; design: dose 16.7 mg/kg, route oral; conditions: in vivo, 120 h
# Outline: (§1)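 Uninfected female BALB/c mice, 3 weeks old, in groups of 5. Compound suspended in 0.4% carboxymethylcellulose and given orally in 0.2 mL once daily for 5 days at 50, 16.7 or 5.6 mg/kg. Mean group body weight tracked over days 1–5 plus day 6 recovery. Clinical signs (ruffled coat, behaviour) were observed. Comparison was with vehicle-treated or untreated mice.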
# Mus musculus [2] = assay: Toxicity in BALB/c mouse assessed as changes in behavior at 50 mg/kg, po qd for 5 days relative to control; assay type: organism-based; design: dose 50 mg/kg, route oral; conditions: in vivo, 120 h; outline: as §1
# Mus musculus [3] = assay: Toxicity in BALB/c mouse assessed as changes in behavior at 5.6 mg/kg, po qd for 5 days relative to control; assay type: organism-based; design: dose 5.6 mg/kg, route oral; conditions: in vivo, 120 h; outline: as §1
# Murid betaherpesvirus 1 [4] = assay: Antiviral activity against MCMV infected in BALB/c mouse assessed as decrease in virus-induced mortality at 16.7 mg/kg, po qd for 5 days administered 24 hrs after viral infection (reference value: 67%); assay type: functional; design: scale not given: the % may be the effect or the level left
# Outline: (§2)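 Female BALB/c mice (3 weeks, 15/group) were inoculated ip with MCMV Smith at about LD90. Oral dosing of 0.2 mL in 0.4% CMC ran once daily for 5 days, starting 24 or 48 h post-inoculation. Mice were observed daily for 21 days. Mortality was compared with CMC placebo by Fisher's exact test.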
# Murid betaherpesvirus 1 [5] = assay: Antiviral activity against MCMV infected in BALB/c mouse assessed as decrease in virus-induced mortality at 50 mg/kg, po qd for 5 days administered 48 hrs after viral infection (reference value: 100%); assay type: functional; design: scale not given: the % may be the effect or the level left; outline: as §2
# Murid betaherpesvirus 1 [6] = assay: Antiviral activity against MCMV infected in BALB/c mouse assessed as decrease in virus-induced mortality at 16.7 mg/kg, po qd for 5 days administered 48 hrs after viral infection (reference value: 100%); assay type: functional; design: scale not given: the % may be the effect or the level left; outline: as §2
# Human betaherpesvirus 5 [7] = assay: Antiviral activity against HCMV Toledo infected in human thymus/liver tissue xenografted in SCID mouse assessed as mean log10 genome equivalents/animal at 12.5 mg/kg, po qd for 14 days by RT-PCR analysis (reference value: 3.50 +/- 0.878); assay type: functional, strain Toledo
# Human betaherpesvirus 5 [8] = assay: Antiviral activity against HCMV Toledo infected in human thymus/liver tissue xenografted in SCID mouse assessed as mean log10 genome equivalents/animal at 12.5 mg/kg, po qd for 28 days measured on day 35 by RT-PCR analysis (reference value: 3.28 +/- 1.422); assay type: functional, strain Toledo
# Human betaherpesvirus 5 [9] = assay: Antiviral activity against HCMV Toledo infected in human thymus/liver tissue xenografted in SCID mouse assessed as mean log10 genome equivalents/animal at 6.25 mg/kg, po qd for 21 days by RT-PCR analysis (reference value: 3.82 +/- 1.24); assay type: functional, strain Toledo
# Human betaherpesvirus 5 [10] = assay: Antiviral activity against HCMV Toledo infected in human thymus/liver tissue xenografted in SCID mouse assessed as decrease in viral infection at 12.5 mg/kg, po qd for 21 days by RT-PCR analysis (reference value: 92%); assay type: functional, strain Toledo; design: scale not given: the % may be the effect or the level left
# Human betaherpesvirus 5 [11] = assay: Antiviral activity against HCMV Toledo infected in human thymus/liver tissue xenografted in SCID mouse assessed as decrease in viral infection at 12.5 mg/kg, po qd for 28 days by RT-PCR analysis (reference value: 92%); assay type: functional, strain Toledo; design: scale not given: the % may be the effect or the level left
# Human betaherpesvirus 5 [12] = assay: Antiviral activity against HCMV Toledo infected in human thymus/liver tissue xenografted in SCID mouse assessed as decrease in viral infection at 12.5 mg/kg, po qd for 28 days measured on day 35 by RT-PCR analysis (reference value: 67%); assay type: functional, strain Toledo; design: scale not given: the % may be the effect or the level left
# Human betaherpesvirus 5 [13] = assay: Antiviral activity against HCMV Toledo infected in human thymus/liver tissue xenografted in SCID mouse assessed as decrease in viral infection at 6.25 mg/kg, po qd for 14 days by RT-PCR analysis (reference value: 92%); assay type: functional, strain Toledo; design: scale not given: the % may be the effect or the level left
# Human betaherpesvirus 5 [14] = assay: Antiviral activity against HCMV Toledo infected in human thymus/liver tissue xenografted in SCID mouse assessed as decrease in viral infection at 6.25 mg/kg, po qd for 28 days measured on day 35 by RT-PCR analysis (reference value: 67%); assay type: functional, strain Toledo; design: scale not given: the % may be the effect or the level left
# Human betaherpesvirus 5 [15] = assay: Antiviral activity against HCMV Towne infected in HFF by plaque reduction assay; assay type: functional, organism-based; conditions: Human betaherpesvirus 5, Towne
# Outline: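 HCMV work used human foreskin fibroblasts as primary cultures, propagated in MEM with 10% FBS and L-glutamine, with or without antibiotics.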
# Human alphaherpesvirus 3 = assay: Antiviral activity against VZV infected in HFF assessed as reduction in virus induced cytopathic effect; assay type: functional, organism-based
smiles,measurement,setting,value
Nc1ncc2ncn(/C=C3/CC3(CO)CO)c2n1,Activity,Mus musculus [1],Non-toxic
same,Activity,Mus musculus [2],Non-toxic
same,Activity,Mus musculus [3],Non-toxic
same,Activity,Murid betaherpesvirus 1 [4],0%
same,Activity,Murid betaherpesvirus 1 [5],67%
same,Activity,Murid betaherpesvirus 1 [6],7%
same,Activity,Human betaherpesvirus 5 [7],3.03
same,Activity,Human betaherpesvirus 5 [8],2.69
same,Activity,Human betaherpesvirus 5 [9],3.14
same,Activity,Human betaherpesvirus 5 [10],82%
same,Activity,Human betaherpesvirus 5 [11],50%
same,Activity,Human betaherpesvirus 5 [12],83%
same,Activity,Human betaherpesvirus 5 [13],92%
same,Activity,Human betaherpesvirus 5 [14],100%
same,EC50,Human betaherpesvirus 5 [15],> 100 µM
same,EC50,Human alphaherpesvirus 3,> 300 µM
